Screening results: PubChem BioAssay, several laboratories
PMI act hi M6P – increases human PMI activity with near-saturating mannose 6-phosphate; P34949; coupled PMI enzyme assay, resazurin fluorescence, 20 min; hits give high values; 1 = untreated enzyme, 0 = substrate-free blank; activation factor at 20 µM; hit rate 0.34% among 190,000; AID 1216;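 active means activation factor of 2 or more at 20 µM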
Target sequence (P34949 whole entry, looked up): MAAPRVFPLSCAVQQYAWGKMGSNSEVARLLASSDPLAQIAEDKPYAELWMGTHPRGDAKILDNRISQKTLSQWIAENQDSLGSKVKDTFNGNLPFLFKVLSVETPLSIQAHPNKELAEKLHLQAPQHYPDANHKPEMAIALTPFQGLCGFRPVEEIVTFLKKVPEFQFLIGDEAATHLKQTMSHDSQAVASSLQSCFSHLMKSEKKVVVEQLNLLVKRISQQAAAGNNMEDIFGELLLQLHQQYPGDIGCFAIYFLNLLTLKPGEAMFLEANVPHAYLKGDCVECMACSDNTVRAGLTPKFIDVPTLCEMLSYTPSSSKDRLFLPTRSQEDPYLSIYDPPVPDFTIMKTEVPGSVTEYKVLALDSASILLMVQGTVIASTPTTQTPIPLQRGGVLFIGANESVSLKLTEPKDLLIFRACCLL
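Test system: human phosphomannose isomerase with PGI, G6PDH, diaphorase coupling enzymes; Amount: PMI at 15 ng/mL final; Reagent: Mannose-6-phosphate 1.0 mM (near-saturating) plus 0.22 mM NADP+; Timing: 20 min, room temperature; Technique: resorufin fluorescence at Ex 544/Em 590 nm; Dosing: 20 µM single dose.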
NCF1 inh – inhibitors of human p47phox binding. P14598. p47phox/p22phox peptide binding, fluorescence polarization, 2 h. inhibition, % at 24.7 µM. hit rate 0.53% among 220,000. AID 1274;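 active means inhibition above about 30%, limit read from the data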
PMI act – phosphomannose isomerase (human) activation | P34949 | purified human PMI, coupled resazurin fluorescence, 20 min; hits give high values; 1 = vehicle control, 0 substrate-free wells | activation factor at 20 µM | hit rate 0.005% among 190,000 | AID 1214;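 active means activation factor of 2 or more at 20 µM, relative to plate controls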
DTT redox prof – compounds producing H2O2 with reducing agent – biochemical, NIH compound library profiling, artefact control for MLSCN library redox annotation, primary screen; DTT-dependent redox cycling H2O2, phenol red/HRP absorbance; 100% = 100 µM peroxide control, 0% = buffer; activation, % at 10 µM; hit rate 0.03% among 200,000;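 active means activation of at least 50% relative to the plate's high and low controls in the primary single-dose screen; inactive means activation below 50%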;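 further: compound incubated with DTT at 0.8 mM final as the reducing agent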
HMGR II inh – inhibitors of class II HMG-CoA reductase from Enterococcus faecalis | purified E. faecalis HMGR, NADPH absorbance 340 nm kinetic | inhibition, % at 10 µM | hit rate 0.41% among 190,000 | AID 1066;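 active means inhibition above a set limit, the median over all tested compounds plus 3 SD, cut at about 9.5% in these data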;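 further: enzyme runs in reverse so mevalonate oxidation gives rising NADPH absorbance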
Diaphorase act – activates diaphorase or chemically reduces, flagging diaphorase assay artifacts. activation factor at 20 µM. hit rate 0.005% among 190,000. Diaphorase/resazurin coupled assay, resorufin fluorescence, 16 min; hits give high values; 1 = vehicle wells, 0 = NADH-free wells;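 active means diaphorase activity raised at least twofold by the compound at 20 µM; inactive means activation factor below 2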
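Measured by – red resorufin fluorescence at 544/590 nm excitation/emission · Test system – Clostridium kluyveri diaphorase, purified enzyme · Incubation – reaction time 16 min, room temperature · Buffer or medium – 50 mM HEPES pH 7.4 with 4.542 mM MgCl2, 0.005% Tween 20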
Large screens that a line does not name were inactive. Only some compounds are listed: those with a hit (about 1.2% of all), similar ones and a draw of the others.

COc1ccc(-n2nc3c(N)n[nH]c3cc2=O)cc1	PMI act hi M6P 2
COc1ccc(C2OC3=C(Nc4cc(C)c(C)cc4N3)C2=O)cc1 (stereo not given)	none (no result: PMI act hi M6P, PMI act, DTT redox prof, HMGR II inh, Diaphorase act)
Cc1ccc2nc3ccc(N4CCCCCCC4)nn3c(=O)c2c1	none
CCOC(=O)C(=O)NNc1ccc(Cl)cc1	PMI act hi M6P 2.5
CC(=O)n1cc([C@H]2C=C(C(=O)N3CCN(Cc4ccc5c(c4)OCO5)CC3)O[C@@H](OCCCCO)C2)c2ccccc21	none
CSc1ccc(C2CC(=O)Nc3nc(SC)[nH]c(=O)c32)cc1 (stereo not given)	HMGR II inh 22
N#CC(=C=[N-])c1nc2ccccc2nc1-[n+]1cccc(NC(=O)c2ccccc2)c1	NCF1 inh 53 (no result: PMI act hi M6P, PMI act, DTT redox prof, HMGR II inh, Diaphorase act)
CCOC(=O)CNC(=O)c1cc(OC)cc(OC)c1	none
COC(=O)CNC(=O)c1cc(OC)cc(OC)c1	HMGR II inh 18
Cc1ccc2c(ccc(=S)n2C)c1	PMI act hi M6P 2.7
Cc1c(C(=O)N2CCc3ccccc32)cnn1C	HMGR II inh 11
O=C(NC(=S)Nc1ccc(Cl)cn1)c1cccs1	none
COc1ccc(CC(=O)NNC(=O)c2c(-c3ccccc3Cl)noc2C)cc1OC	none (no result: PMI act hi M6P, PMI act, DTT redox prof, HMGR II inh, Diaphorase act)
Nc1ncccc1OCc1ccc(Cl)c(Cl)c1	none (no result: PMI act hi M6P, PMI act, DTT redox prof, HMGR II inh, Diaphorase act)
Cc1ccccc1Nc1nc(N)nc(CN2CCN(Cc3ccc4c(c3)OCO4)CC2)n1	HMGR II inh 17
Cc1sc2nc3ccc(N4CCCC4)nn3c(=O)c2c1C	PMI act hi M6P 2.2
COc1ccc(Nc2cc(C)nc(N)n2)cc1	none (no result: PMI act hi M6P, PMI act, DTT redox prof, HMGR II inh, Diaphorase act)
Cc1ccc(C(=O)O/N=C2\CC3CCC2(C)C3(C)C)cc1 (stereo not given)	none
COc1ccc(S(=O)(=O)N=Nc2c(O)[nH]c3ccccc23)cc1	PMI act hi M6P 2.5
CC(C)OC(=O)C(=O)NNc1ccccc1	none
COc1cc(CC(NC(C)=O)C(=O)NC2CCN(c3nc(OC)nc(OC)n3)CC2)cc(OC)c1 (stereo not given)	none (no result: PMI act hi M6P, PMI act, DTT redox prof, HMGR II inh, Diaphorase act)
Oc1ccc(Nc2ccnc3cc(Cl)ccc23)cc1	none (no result: PMI act hi M6P, PMI act, DTT redox prof, HMGR II inh, Diaphorase act)
CCN(CC(=O)Nc1cccc(C(C)=O)c1)S(=O)(=O)c1ccccc1	none
COc1cccc2cc(C(=O)NNC(=O)c3ccc(Br)cc3)c(=O)oc12	NCF1 inh 37.2
CCn1c(SCC(=O)Nc2ccccc2C)nc2nc3c(cc2c1=O)COC(C)(C)C3	none (no result: PMI act hi M6P, PMI act, DTT redox prof, HMGR II inh, Diaphorase act)
c1ccc(-c2nnc(SCc3nnc(-c4cccs4)o3)o2)cc1	HMGR II inh 15.9
CC(C(=O)O)N1C(=O)c2ccccc2C1=O (stereo not given)	HMGR II inh 12.5
c1ccc(CCNc2nc(-c3ccncc3)nc3ccccc23)cc1	none (no result: PMI act hi M6P, PMI act, DTT redox prof, HMGR II inh, Diaphorase act)
CCc1cc(=O)oc2cc(C)cc(O)c12	none
Cc1ccc(C)c(NC(=O)CSc2nnc(C)c(=O)n2N)c1	none
CC(=O)Nc1ccc(OCC(O)Cn2c(C)nc3ccccc32)cc1 (stereo not given)	none
CCC(C)(C)c1ccc(OCCCC[n+]2cccc(C)c2C)c(C(C)(C)CC)c1	NCF1 inh 49 (no result: PMI act hi M6P, PMI act, DTT redox prof, HMGR II inh, Diaphorase act)
Clc1ccccc1-c1nc2nc3ccccc3nc2n1-c1ccc2c(c1)OCO2	NCF1 inh 174.3
CCN(CC)c1ccc(NC2=C(Cl)C(=O)c3ccccc3C2=O)cc1	NCF1 inh 34.8
COC(=O)c1ccc(NC(=O)Nc2ccccc2F)cc1	HMGR II inh 17
N#Cc1nc(COc2ccc(F)cc2)oc1N1CCC(Cc2ccccc2)CC1	NCF1 inh 50
Cc1ccc(S(=O)(=O)N2CCC(=O)N(C(CO)Cc3ccccc3)CC2)cc1 (stereo not given)	HMGR II inh 12.5
COC(=O)c1sc(N2C(=O)c3oc4ccccc4c(=O)c3C2c2cccs2)nc1C (stereo not given)	NCF1 inh 49
CSc1ccc(C2CC(=O)Nc3c2c(=O)n(C)c(=O)n3C)cc1 (stereo not given)	none (no result: PMI act hi M6P, PMI act, DTT redox prof, HMGR II inh, Diaphorase act)
CCOC(=O)C1=C(c2ccccc2)NC(N)=NC1c1ccc(OCc2ccc(Cl)cc2)c(OC)c1 (stereo not given)	NCF1 inh 71 (no result: PMI act hi M6P, PMI act, DTT redox prof, HMGR II inh, Diaphorase act)
COc1nc(N/N=C/c2ccc(-c3cccc([N+](=O)[O-])c3)o2)nc(N2CCOCC2)n1	NCF1 inh 76
CCc1ccccc1S(=O)(=O)Cc1ccc(C(=O)NCc2cccs2)o1	HMGR II inh 9.8
COCCn1c(SCC#N)nnc1-c1ccc(OC)cc1	HMGR II inh 12.8
Cc1cc(OCC(=O)Nc2ccccc2F)nc(C(C)C)n1	none
CCCOC(=O)C(=O)NNc1ccccc1	PMI act hi M6P 2.9
Nc1n[nH]c2cc(=O)n(-c3ccc(Cl)cc3)nc12	none
CCN1CCN(CCNC(=O)c2ccc(/C=C3/Sc4ccccc4N(Cc4ccccc4C)C3=O)cc2)CC1	NCF1 inh 104
O=C(CN1C(=O)C2C3C=CC(C3)C2C1=O)Nc1cccc2c1CCCC2 (stereo not given)	none
CC(=O)Nc1ccc(OCC(O)Cn2c(C(C)C)nc3ccccc32)cc1 (stereo not given)	HMGR II inh 11
O=C(O)c1ccc(N/N=C/C2=Cc3ccccc3OC2)cc1	none (no result: PMI act hi M6P, PMI act, DTT redox prof, HMGR II inh, Diaphorase act)
COc1cc(/C=N/c2oc(-c3ccccc3)cc2C#N)ccc1O	HMGR II inh 10
Cc1ccc(C2C=NN(c3ccccc3)C2=O)cc1 (stereo not given)	HMGR II inh 10
CCn1c(CNC(=O)Cc2ccc(OC)cc2)nnc1SCC(=O)c1ccccc1	PMI act hi M6P 2.5
O=C(COC(=O)CN1C(=O)c2ccccc2C1=O)Nc1ccc(S(=O)(=O)N2CCCC2)cc1	HMGR II inh 12.1
Cc1cc(C)nc(/N=c2/ssnc2Cl)c1	HMGR II inh 12
N#Cc1nc(COc2ccc(F)cc2)oc1N1CCN(Cc2ccccc2)CC1	none
CCN1CCN(Cc2ccc(NC(=O)c3ccc(C)c(NC(=O)c4cc(-c5ccc(Br)cc5)n[nH]4)c3)cc2C(F)(F)F)CC1	NCF1 inh 63 (no result: PMI act hi M6P, PMI act, DTT redox prof, HMGR II inh, Diaphorase act)
COc1cccc(N(C(=O)Cn2nnc(-c3cccs3)n2)C(C(=O)NC2CCCCC2)c2ccncc2)c1 (stereo not given)	NCF1 inh 46
Cc1ccc(/C=N/Nc2ccnc3cc(Cl)ccc23)c(C)c1	NCF1 inh 47
O=C(O)CCCNc1cc(N2CCC3(CC2)OCCO3)c2noc3c2c1C(=O)c1ccccc1-3	none
O=C(NC(=S)Nc1ccccc1O)c1ccccc1Cl	none
O=C(NCCN1CCOCC1)c1ccc2c(c1)N(Cc1ccccc1F)C(=O)c1ccccc1S2	none
CCn1c(CNC(=O)Cc2ccc(OC)cc2)nnc1SCCOc1ccccc1	none
S=C(N/N=C/c1cccc2ccccc12)Nc1cccc(Cl)c1	none (no result: PMI act hi M6P, PMI act, DTT redox prof, HMGR II inh, Diaphorase act)
COc1cc(/C=N/NC(=O)c2ccccc2)ccc1O	none
